Source: ChEMBL document CHEMBL2203148, “Increased selectivity toward cytoplasmic versus mitochondrial ribosome confers improved efficiency of synthetic aminoglycosides in fixing damaged genes: a strategy for treatment of genetic diseases caused by nonsense mutations” (J Med Chem, 2012)
In brackets after ≈: the same amount, converted by molar mass. Structures can show the parent of a compound that is named as a salt. Activity calls are given as the source filed them. The rule behind the calls is not given here.

Assays:
[1] = Selectivity ratio of IC50 for ribosome-mediated protein synthesis in rabbit reticulocytes to IC50 for ribosome S30 subunit-mediated protein synthesis in Escherichia coli
Escherichia coli = assay: Antibacterial activity against Escherichia coli R477/100 by microdilution method; format: functional
[2] = (§1) Cytotoxicity against human HEK293 cells assessed as cell viability after 48 hrs by XTT based calorimetric assay; details: HEK293 cells, read-out: LC50
Procedure, shortened: (§2)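 Cells seeded at 5,000/well in DMEM with 10% FBS and 1% glutamine at 37 °C, 5% CO₂; after overnight culture, graded aminoglycoside concentrations added for a further 48 hr. XTT viability read-out with 3 hr incubation by optical density, viability expressed relative to untreated cultures; LC50 fitted from concentration-response curves of at least three independent experiments.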

Ribosome [3] = assay: Inhibition of ribosome-mediated protein synthesis in rabbit reticulocytes after 60 mins by coupled transcription/translation assay; format: subcellular, Oryctolagus cuniculus
Procedure, shortened: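 Eukaryotic inhibition used the TNT T7 Quick coupled transcription/translation system with T7 control luciferase DNA. Varied aminoglycoside concentrations were incubated with the 10 µl reaction at 30 °C for 60 min and ice-cooled 5 min. Samples were diluted in the same buffer and luminescence was read on adding luciferase reagent. IC50 was fitted from at least three independent experiments.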

[4] = Inhibition of ribosome S30 subunit-mediated protein synthesis in Escherichia coli after 60 mins by coupled transcription/translation assay
Procedure, shortened: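 Prokaryotic coupled transcription/translation with a luciferase read-out. Varied aminoglycoside concentrations were incubated with the 10 µl reaction at 37°C for 60 min, then ice-cooled 5 min. Samples were diluted in tris-phosphate (25 mM, pH 7.8), DTT, CDTA, glycerol, Triton X-100 and BSA, and luminescence was read on adding luciferase reagent. IC50 was fitted from at least three independent experiments.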

Ribosome [5] = assay: Inhibition of ribosome-mediated translation of IDUA Q70X nonsense mutant gene expressed in rabbit reticulocytes harboring p2luc plasmid after 16 hrs by dual luciferase reporter gene assay; format: subcellular; set-up: scale not given: the % may be the effect or the level left
Ribosome [6] = assay: Inhibition of ribosome-mediated translation of DMD R3381X nonsense mutant gene expressed in rabbit reticulocytes harboring p2luc plasmid after 16 hrs by dual luciferase reporter gene assay; format: subcellular; set-up: scale not given: the % may be the effect or the level left
Ribosome [7] = assay: Inhibition of ribosome-mediated translation of CFTR W1282X nonsense mutant gene expressed in rabbit reticulocytes harboring p2luc plasmid after 16 hrs by dual luciferase reporter gene assay; format: subcellular; set-up: scale not given: the % may be the effect or the level left
Ribosome [8] = assay: Inhibition of ribosome-mediated translation of CFTR G542X nonsense mutant gene expressed in rabbit reticulocytes harboring p2luc plasmid after 16 hrs by dual luciferase reporter gene assay; format: subcellular; set-up: scale not given: the % may be the effect or the level left
Ribosome [9] = assay: Inhibition of ribosome-mediated translation of PCDH15 R3X nonsense mutant gene expressed in rabbit reticulocytes harboring p2luc plasmid after 16 hrs by dual luciferase reporter gene assay; format: subcellular; set-up: scale not given: the % may be the effect or the level left
Ribosome [10] = assay: Inhibition of ribosome-mediated translation of PCDH15 R245X nonsense mutant gene expressed in rabbit reticulocytes harboring p2luc plasmid after 16 hrs by dual luciferase reporter gene assay; format: subcellular; set-up: scale not given: the % may be the effect or the level left
HFF = assay: Cytotoxicity against human HFF cells assessed as cell viability after 48 hrs by XTT based calorimetric assay relative to control; procedure, shortened: as §2
Bacillus subtilis = assay: Antibacterial activity against Bacillus subtilis ATCC-6633 by double-microdilution method; format: functional, organism-based
HeLa = assay: Ratio of compound IC50 to gentamicin IC50 for inhibition of mitochondrial ribosome- protein synthesis in human HeLa cells; format: subcellular
HEK293 = assay: as §1; details: hek293, 48 h, read-out: LC50 (the source's name); procedure, shortened: as §2
[11] = target: mitochondrial ribosome (Homo sapiens); assay: Inhibition of mitochondrial ribosome-mediated protein synthesis in human HeLa cells assessed as {35S]methionine incorporation by autoradiography

Molecule | Ratio IC50 [1] | MIC (Escherichia coli) [µM] | CC50 at 48 h [2] [µM] | IC50 (Ribosome [3]) [µM] | IC50 [4] [µM] | Activity (Ribosome [5]) | Activity (Ribosome [6]) [%] | Activity (Ribosome [7]) [%] | Activity (Ribosome [8]) [%] | Activity (Ribosome [9]) [%] | Activity (Ribosome [10]) [%] | Activity (HFF) | Activity (Bacillus subtilis) | Ratio IC50 (HeLa) | CC50 (HEK293) [µM] | IC50 [11] [µM]
NC[C@H]1O[C@@H](O[C@@H]2[C@@H](O)[C@H](N)C[C@H](N)[C@H]2O[C@H]2O[C@H](CO)[C@@H](O)[C@H](O)[C@H]2N)[C@H](O)[C@@H]1O | 68 | 790 (≈ 359 µg/mL) | 21900 | 31 | 0.5 |  |  |  |  |  |  |  |  |  |  | 
C[C@H](N)[C@H]1O[C@@H](O[C@@H]2[C@@H](O)[C@H](NC(=O)[C@@H](O)CCN)C[C@H](N)[C@H]2O[C@H]2O[C@H](CO)[C@@H](O)[C@H](O)[C@H]2N)[C@H](O)[C@@H]1O | 2.3 | 1070 (≈ 608 µg/mL) |  | 5.2 | 2.3 |  |  |  |  |  |  |  |  |  |  | 
C[C@H](N)[C@H]1O[C@@H](O[C@@H]2[C@@H](O)[C@H](N)C[C@H](N)[C@H]2O[C@H]2O[C@H]([C@@H](C)O)[C@@H](O)[C@H](O)[C@H]2N)[C@H](O)[C@@H]1O | 1.3 | 768 (≈ 371 µg/mL) | 5400 | 1.5 | 1.1 | 50% | 50 | 50 | 50 | 50 | 50 |  |  |  |  | 
NC[C@@H]1O[C@H](O[C@H]2[C@@H](O)[C@H](O[C@@H]3[C@@H](O)[C@H](N)C[C@H](N)[C@H]3O[C@H]3O[C@H](CO)[C@@H](O)[C@H](O)[C@H]3N)O[C@@H]2CO)[C@H](N)[C@@H](O)[C@@H]1O [PAROMOMYCIN SULFATE] | 1120 | 22 |  | 57 | 0.05 |  |  |  |  |  |  |  |  |  |  | 
CN[C@@H]1[C@@H](O)[C@@H](O[C@@H]2[C@@H](O)[C@H](O[C@H]3O[C@H]([C@@H](C)O)[C@@H](O)[C@H](O)[C@H]3N)[C@@H](N)C[C@H]2N)OC[C@]1(C)O.O=S(=O)(O)O [GENETICIN SULFATE SALT] |  | 9 |  | 2 | 0.01 |  |  |  |  |  |  | Non-toxic | Active |  |  | 
NCC[C@H](O)C(=O)N[C@@H]1C[C@H](N)[C@@H](O[C@H]2O[C@H](CO)[C@@H](O)[C@H](O)[C@H]2N)[C@H](O[C@@H]2O[C@H](CN)[C@@H](O)[C@H]2O)[C@H]1O | 151 | 588 (≈ 327 µg/mL) | 5500 | 24 | 0.2 |  |  |  |  |  |  |  |  | 19 |  | 
GENTAMICIN SULFATE [listing 1 of 2 here] | 2210 | 6 |  |  |  | 20% | 20 | 20 | 20 | 20 | 20 |  | Active |  |  | 
C[C@@H](N)[C@H]1O[C@@H](O[C@@H]2[C@@H](O)[C@H](N)C[C@H](N)[C@H]2O[C@H]2O[C@H](CO)[C@@H](O)[C@H](O)[C@H]2N)[C@H](O)[C@@H]1O | 13 | 4990 (≈ 2340 µg/mL) |  | 28 | 2.1 |  |  |  |  |  |  |  |  |  |  | 
C[C@@H](N)[C@H]1O[C@@H](O[C@@H]2[C@@H](O)[C@H](N)C[C@H](N)[C@H]2O[C@H]2O[C@H]([C@@H](C)O)[C@@H](O)[C@H](O)[C@H]2N)[C@H](O)[C@@H]1O | 4.3 | 1540 (≈ 741 µg/mL) | 16500 | 8 | 1.9 | 20% | 20 | 20 | 20 | 20 | 20 |  |  |  |  | 
C[C@H](N)[C@H]1O[C@@H](O[C@@H]2[C@@H](O)[C@H](NC(=O)[C@@H](O)CCN)C[C@H](N)[C@H]2O[C@H]2O[C@H]([C@@H](C)O)[C@@H](O)[C@H](O)[C@H]2N)[C@H](O)[C@@H]1O | 0.4 | 384 (≈ 224 µg/mL) | 5100 | 0.7 | 1.8 |  |  |  |  |  |  |  |  |  |  | 
C[C@H](N)[C@H]1O[C@@H](O[C@@H]2[C@@H](O)[C@H](N)C[C@H](N)[C@H]2O[C@H]2O[C@H](CO)[C@@H](O)[C@H](O)[C@H]2N)[C@H](O)[C@@H]1O | 7.9 | 2660 (≈ 1250 µg/mL) |  | 16 | 2 |  |  |  |  |  |  |  |  |  |  | 
GENTAMICIN SULFATE [listing 2 of 2 here] |  |  |  | 62 |  |  |  |  |  |  |  |  |  |  | 2500 | 26
C[C@@H](O)[C@H]1O[C@H](O[C@H]2[C@H](O[C@@H]3O[C@H](CN)[C@@H](O)[C@H]3O)[C@@H](O)[C@H](NC(=O)[C@@H](O)CCN)C[C@@H]2N)[C@H](N)[C@@H](O)[C@@H]1O | 2.9 | 556 (≈ 317 µg/mL) | 5800 | 2.8 | 1 | 50% | 50 | 50 | 50 | 50 | 50 |  |  |  |  | 
C[C@@H](O)[C@H]1O[C@H](O[C@H]2[C@H](O[C@@H]3O[C@H](CN)[C@@H](O)[C@H]3O)[C@@H](O)[C@H](N)C[C@@H]2N)[C@H](N)[C@@H](O)[C@@H]1O | 15 |  | 22200 |  | 1.1 | 20% | 20 | 20 | 20 | 20 | 20 |  |  |  |  | 
C[C@@H](N)[C@H]1O[C@@H](O[C@@H]2[C@@H](O)[C@H](NC(=O)[C@@H](O)CCN)C[C@H](N)[C@H]2O[C@H]2O[C@H](CO)[C@@H](O)[C@H](O)[C@H]2N)[C@H](O)[C@@H]1O | 5.7 | 1060 (≈ 602 µg/mL) |  | 4.6 | 0.8 |  |  |  |  |  |  |  |  |  |  | 
C[C@@H](N)[C@H]1O[C@@H](O[C@@H]2[C@@H](O)[C@H](NC(=O)[C@@H](O)CCN)C[C@H](N)[C@H]2O[C@H]2O[C@H]([C@@H](C)O)[C@@H](O)[C@H](O)[C@H]2N)[C@H](O)[C@@H]1O | 0.5 | 384 (≈ 224 µg/mL) | 5400 | 0.9 | 1.8 | Dose-dependent effect |  |  |  |  |  |  |  |  |  | 
